{"source": "ChEMBL document CHEMBL3414508", "about": "“A few atoms make the difference: synthetic, CD, NMR and computational studies on antiviral and antibacterial activities of glycopeptide antibiotic aglycon derivatives” (Eur J Med Chem, 2015)", "key": {"[1]": {"test": "Cytotoxicity against MDCK cells after 72 hrs by microscopic analysis", "type": "cell-based, Canis lupus familiaris", "conditions": "dog", "in_short": "(§1)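 Uninfected MDCK cultures were run in parallel with serial compound dilutions for 72 h at 35°C. MCC is the concentration producing minimal changes in cell morphology, judged by microscopy. […] Means of 2 to 5 independent tests.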"}, "[2]": {"test": "Cytotoxicity against MDCK cells after 72 hrs by MTS assay", "type": "cell-based, Canis lupus familiaris", "conditions": "dog", "in_short": "as §1"}, "[3]": {"system": "Influenza A virus", "test": "Antiviral activity against Influenza A virus (A/Puerto Rico/8/34(H1N1)) infected in MDCK cells assessed as reduction of virus-induced cytopathic effect after 72 hrs by microscopic analysis", "type": "functional, organism-based", "conditions": "A/Puerto Rico/8/1934(H1N1)", "in_short": "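Subconfluent MDCK cultures given serial compound dilutions together with virus at MOI 0.0004 PFU/cell. Incubation 72 h at 35°C. Means of 2 to 5 independent tests.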"}, "[4]": {"system": "Influenza A virus", "test": "Antiviral activity against Influenza A virus (A/Puerto Rico/8/34(H1N1)) infected in MDCK cells assessed as cell viability after 72 hrs by MTS assay", "type": "functional, organism-based, A/Puerto Rico/8/1934(H1N1)", "in_short": "(§2)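 Subconfluent MDCK cultures given serial compound dilutions together with virus at MOI 0.0004 PFU/cell. Incubation 72 h at 35°C. […] Means of 2 to 5 independent tests.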"}, "[5]": {"test": "Antiviral activity against Influenza A virus (A/Hong Kong/7/1987(H3N2)) infected in MDCK cells assessed as reduction of virus-induced cytopathic effect after 72 hrs by microscopic analysis", "type": "functional, cell-based", "in_short": "as §2"}, "[6]": {"test": "Antiviral activity against Influenza A virus (A/Hong Kong/7/1987(H3N2)) infected in MDCK cells assessed as cell viability after 72 hrs by MTS assay", "type": "functional, cell-based", "in_short": "as §2"}, "[7]": {"system": "Influenza B virus", "test": "Antiviral activity against Influenza B virus (B/Hong Kong/05/1972) infected in MDCK cells assessed as reduction of virus-induced cytopathic effect after 72 hrs by microscopic analysis", "type": "functional, cell-based", "conditions": "B/Hong Kong/05/1972, MDCK", "in_short": "as §2"}, "[8]": {"system": "Influenza B virus", "test": "Antiviral activity against Influenza B virus (B/Hong Kong/05/1972) infected in MDCK cells assessed as cell viability after 72 hrs by MTS assay", "type": "functional, cell-based", "conditions": "B/Hong Kong/05/1972, MDCK", "in_short": "as §2"}, "[9]": {"conditions": "Influenza A virus, A/Puerto Rico/8/1934(H1N1), MDCK, 72 h"}}, "data": [{"smiles": "COC(=O)[C@H]1NC(=O)[C@H]2NC(=O)[C@H](NC(=O)[C@@H]3NC(=O)[C@H]4NC(=O)[C@@H](Cc5ccc(c(Cl)c5)Oc5cc3cc(c5O)Oc3ccc(cc3Cl)[C@H]2O[C@@H]2O[C@H](CO)[C@@H](O)[C@H](O)[C@H]2NC(C)=O)NC(=O)[C@H](Nc2c(NCc3ccc(-c5ccccc5)cc3)c(=O)c2=O)c2ccc(O)c(c2)Oc2cc(O)cc4c2)c2ccc(O)c(c2)-c2c(O)cc(O)cc21", "values": [{"measurement": "MCC at 72 h", "setting": "[1]", "value": 20, "unit": "µM"}, {"measurement": "CC50 at 72 h", "setting": "[2]", "value": 58, "unit": "µM"}, {"measurement": "EC50", "setting": "[3]", "value": "> 100", "unit": "µM"}, {"measurement": "EC50", "setting": "[4]; [9]", "value": "> 100", "unit": "µM"}, {"measurement": "EC50", "setting": "[5]", "value": "> 100", "unit": "µM"}, {"measurement": "EC50", "setting": "[6]", "value": "> 100", "unit": "µM"}, {"measurement": "EC50", "setting": "[7]", "value": "> 100", "unit": "µM"}, {"measurement": "EC50", "setting": "[8]", "value": "> 100", "unit": "µM"}]}, {"smiles": "COc1c(N[C@H]2C(=O)N[C@@H]3Cc4ccc(c(Cl)c4)Oc4cc5cc(c4O)Oc4ccc(cc4Cl)[C@@H](O)[C@@H]4NC(=O)[C@H](NC(=O)[C@@H]5NC(=O)[C@@H](NC3=O)c3cc(O)cc(c3)Oc3cc2ccc3O)c2ccc(O)c(c2)-c2c(O)cc(O)cc2[C@@H](C(=O)O)NC4=O)c(=O)c1=O", "values": [{"measurement": "MCC at 72 h", "setting": "[1]", "value": 100, "unit": "µM"}, {"measurement": "CC50 at 72 h", "setting": "[2]", "value": 49, "unit": "µM"}, {"measurement": "EC50", "setting": "[3]", "value": "> 100", "unit": "µM"}, {"measurement": "EC50", "setting": "[4]; [9]", "value": "> 100", "unit": "µM"}, {"measurement": "EC50", "setting": "[5]", "value": "> 100", "unit": "µM"}, {"measurement": "EC50", "setting": "[6]", "value": "> 100", "unit": "µM"}, {"measurement": "EC50", "setting": "[7]", "value": "> 100", "unit": "µM"}, {"measurement": "EC50", "setting": "[8]", "value": "> 100", "unit": "µM"}]}, {"smiles": "O=C1N[C@H]2C(=O)N[C@H]3C(=O)N[C@H](C(=O)N[C@H](C(=O)O)c4cc(O)cc(O)c4-c4cc3ccc4O)[C@H](O)c3ccc(c(Cl)c3)Oc3cc2cc(c3O)Oc2ccc(cc2Cl)C[C@H]2NC(=O)[C@H](Nc3c(NCc4ccc(-c5ccccc5)cc4)c(=O)c3=O)c3ccc(O)c(c3)Oc3cc(O)cc(c3)[C@@H]1NC2=O", "values": [{"measurement": "MCC at 72 h", "setting": "[1]", "value": 20, "unit": "µM"}, {"measurement": "CC50 at 72 h", "setting": "[2]", "value": 11, "unit": "µM"}, {"measurement": "EC50", "setting": "[3]", "value": "> 100", "unit": "µM"}, {"measurement": "EC50", "setting": "[4]; [9]", "value": "> 100", "unit": "µM"}, {"measurement": "EC50", "setting": "[5]", "value": "> 100", "unit": "µM"}, {"measurement": "EC50", "setting": "[6]", "value": "> 100", "unit": "µM"}, {"measurement": "EC50", "setting": "[7]", "value": "> 100", "unit": "µM"}, {"measurement": "EC50", "setting": "[8]", "value": "> 100", "unit": "µM"}]}, {"smiles": "COC(=O)[C@H]1NC(=O)[C@H]2NC(=O)[C@H](NC(=O)[C@@H]3NC(=O)[C@H]4NC(=O)[C@@H](Cc5ccc(c(Cl)c5)Oc5cc3cc(c5O)Oc3ccc(cc3Cl)[C@H]2O)NC(=O)[C@H](Nc2c(NCc3ccc(-c5ccccc5)cc3)c(=O)c2=O)c2ccc(O)c(c2)Oc2cc(O)cc4c2)c2ccc(O)c(c2)-c2c(O)cc(O)cc21", "values": [{"measurement": "MCC at 72 h", "setting": "[1]", "value": 4, "unit": "µM"}, {"measurement": "CC50 at 72 h", "setting": "[2]", "value": 7.6, "unit": "µM"}, {"measurement": "EC50", "setting": "[3]", "value": "> 100", "unit": "µM"}, {"measurement": "EC50", "setting": "[4]; [9]", "value": "> 100", "unit": "µM"}, {"measurement": "EC50", "setting": "[5]", "value": "> 100", "unit": "µM"}, {"measurement": "EC50", "setting": "[6]", "value": "> 100", "unit": "µM"}, {"measurement": "EC50", "setting": "[7]", "value": "> 100", "unit": "µM"}, {"measurement": "EC50", "setting": "[8]", "value": "> 100", "unit": "µM"}]}, {"smiles": "COC(=O)[C@H]1NC(=O)[C@H]2NC(=O)[C@H](NC(=O)[C@@H]3NC(=O)[C@H]4NC(=O)[C@@H](Cc5ccc(cc5)Oc5cc3cc(c5O)Oc3ccc(cc3)[C@H]2O)NC(=O)[C@H](Nc2c(NCc3ccc(-c5ccccc5)cc3)c(=O)c2=O)c2ccc(O)c(c2)Oc2cc(O)cc4c2)c2ccc(O)c(c2)-c2c(O)cc(O)cc21", "values": [{"measurement": "MCC at 72 h", "setting": "[1]", "value": 16, "unit": "µM"}, {"measurement": "CC50 at 72 h", "setting": "[2]", "value": 20, "unit": "µM"}, {"measurement": "EC50", "setting": "[3]", "value": 0.67, "unit": "µM"}, {"measurement": "EC50", "setting": "[4]; [9]", "value": 0.58, "unit": "µM"}, {"measurement": "EC50", "setting": "[5]", "value": 0.52, "unit": "µM"}, {"measurement": "EC50", "setting": "[6]", "value": 0.7, "unit": "µM"}, {"measurement": "EC50", "setting": "[7]", "value": "> 100", "unit": "µM"}, {"measurement": "EC50", "setting": "[8]", "value": "> 100", "unit": "µM"}]}, {"smiles": "NC12CC3CC(CC(C3)C1)C2", "note": "[AMANTADINE]", "values": [{"measurement": "MCC at 72 h", "setting": "[1]", "value": "> 500", "unit": "µM"}, {"measurement": "CC50 at 72 h", "setting": "[2]", "value": "> 500", "unit": "µM"}, {"measurement": "EC50", "setting": "[4]; [9]", "value": 453, "unit": "µM"}, {"measurement": "EC50", "setting": "[5]", "value": 2, "unit": "µM"}, {"measurement": "EC50", "setting": "[6]", "value": 1.8, "unit": "µM"}, {"measurement": "EC50", "setting": "[7]", "value": "> 500", "unit": "µM"}, {"measurement": "EC50", "setting": "[8]", "value": "> 500", "unit": "µM"}]}, {"smiles": "NC(=O)c1ncn([C@@H]2O[C@H](CO)[C@@H](O)[C@H]2O)n1", "note": "[RIBAVIRIN]", "values": [{"measurement": "MCC at 72 h", "setting": "[1]", "value": "> 100", "unit": "µM"}, {"measurement": "CC50 at 72 h", "setting": "[2]", "value": "> 100", "unit": "µM"}, {"measurement": "EC50", "setting": "[4]; mdck", "value": 8.9, "unit": "µM"}, {"measurement": "EC50", "setting": "[5]", "value": 12, "unit": "µM"}, {"measurement": "EC50", "setting": "[6]", "value": 12, "unit": "µM"}, {"measurement": "EC50", "setting": "[7]", "value": 7, "unit": "µM"}, {"measurement": "EC50", "setting": "[8]", "value": 3.4, "unit": "µM"}]}, {"smiles": "CC(N)C12CC3CC(CC(C3)C1)C2", "note": "(stereo not given) [RIMANTADINE]", "values": [{"measurement": "MCC at 72 h", "setting": "[1]", "value": "> 500", "unit": "µM"}, {"measurement": "CC50 at 72 h", "setting": "[2]", "value": "> 500", "unit": "µM"}, {"measurement": "EC50", "setting": "[3]", "value": 4, "unit": "µM"}, {"measurement": "EC50", "setting": "[4]; [9]", "value": 15, "unit": "µM"}, {"measurement": "EC50", "setting": "[5]", "value": 4, "unit": "µM"}, {"measurement": "EC50", "setting": "[6]", "value": 1.1, "unit": "µM"}, {"measurement": "EC50", "setting": "[7]", "value": "> 500", "unit": "µM"}, {"measurement": "EC50", "setting": "[8]", "value": "> 500", "unit": "µM"}]}, {"smiles": "N[C@H]1C(=O)N[C@@H]2Cc3ccc(c(Cl)c3)Oc3cc4cc(c3O)Oc3ccc(cc3Cl)[C@@H](O)[C@@H]3NC(=O)[C@H](NC(=O)[C@@H]4NC(=O)[C@@H](NC2=O)c2cc(O)cc(c2)Oc2cc1ccc2O)c1ccc(O)c(c1)-c1c(O)cc(O)cc1[C@@H](C(=O)O)NC3=O", "note": "[TEICOPLANIN AGLYCON]", "values": [{"measurement": "MCC at 72 h", "setting": "[1]", "value": 100, "unit": "µM"}, {"measurement": "CC50 at 72 h", "setting": "[2]", "value": "> 100", "unit": "µM"}, {"measurement": "EC50", "setting": "[3]", "value": "> 100", "unit": "µM"}, {"measurement": "EC50", "setting": "[4]; [9]", "value": "> 100", "unit": "µM"}, {"measurement": "EC50", "setting": "[5]", "value": "> 100", "unit": "µM"}, {"measurement": "EC50", "setting": "[6]", "value": "> 100", "unit": "µM"}, {"measurement": "EC50", "setting": "[7]", "value": "> 100", "unit": "µM"}, {"measurement": "EC50", "setting": "[8]", "value": "> 100", "unit": "µM"}]}]}
